For this experiment, the target named is Tip60 (Homo sapiens, UniProt Q92993). Kind of experiment: Radioactive HAT inhibition assay, Tip60. The format is biochemical. The essentials: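 Recombinant Tip60 acetylates H4 N-terminal 20-mer peptide (100 μM) using [14C]acetyl-CoA (10 μM) at varied DMSO levels, 30 °C, in 50 mM HEPES pH 8.0, 0.1 mM EDTA, 50 μg/mL BSA, 1 mM DTT. Enzyme added after 5 min equilibration. Initial rates measured (<10% substrate consumed) by P81 filter binding, bicarbonate washes and scintillation. Readouts are fractional activity retained and IC50 (50% activity blocked). Runs at least twice.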

Results on one molecule are retold here after article PMC3144758 (Bioorganic chemistry, 2010).

Tip60, sequence (Q92993 whole entry): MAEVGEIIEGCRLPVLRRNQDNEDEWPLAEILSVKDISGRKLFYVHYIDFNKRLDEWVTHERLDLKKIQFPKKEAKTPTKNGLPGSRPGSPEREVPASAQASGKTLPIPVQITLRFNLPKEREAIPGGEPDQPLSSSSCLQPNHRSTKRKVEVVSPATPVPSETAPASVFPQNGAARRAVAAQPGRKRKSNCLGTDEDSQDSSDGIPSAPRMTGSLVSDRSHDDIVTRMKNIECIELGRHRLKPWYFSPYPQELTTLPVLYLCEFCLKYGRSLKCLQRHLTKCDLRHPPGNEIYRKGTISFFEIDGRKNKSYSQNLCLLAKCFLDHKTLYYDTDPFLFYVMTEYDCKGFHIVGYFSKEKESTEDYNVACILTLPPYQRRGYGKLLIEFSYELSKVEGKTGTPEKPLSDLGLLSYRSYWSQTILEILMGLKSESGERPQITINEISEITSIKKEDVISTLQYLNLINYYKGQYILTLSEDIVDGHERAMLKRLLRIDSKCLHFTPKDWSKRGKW

With `C[S+](C)[O-]` [DMSO], under “DMSO (v/v), H4-20 100 μM, [14C]acetyl-CoA 10 μM”, the “IC50 of DMSO on Tip60 activity” value is on record as 37%. Also, where the note is “at 30% of DMSO”, the “Retained activity of Tip60” value amounted to 90%.
